The values below come from ChEMBL document CHEMBL1124879, “Inotropic "A" ring substituted sulmazole and isomazole analogues” (1990).

SMILES strings stand for the structures.

The species entered for experiment [1] is Canis familiaris. The experiment is described as follows: The effective dose to produce the 30%decrease in diastolic blood pressure. In kind it is functional, Canis lupus familiaris, Artery. Put shortly:
(§1)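 Anesthetized open-chest beagle dogs, 8.5-13 kg, thiopentone induction, α-chloralose/pentobarbitone maintenance, single iv bolus at 0.1 mL/kg. Heart rate taken by tachograph. Doses (mg/kg iv) giving a 50% rise in dP/dt, a 30% fall in diastolic pressure and a 10% rise in heart rate were calculated from mean dose-response data.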

The test system of experiment [2] is Canis familiaris. The experiment is described as follows: Maximum percentage change in dP/dt, diastolic blood pressure and heart rate produced by the compound at a dose 0.3 mg/kg. It counts as functional, Canis lupus familiaris, Artery. An outline of the steps:
(§2)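 Beagle dogs of either sex, 8.5-13 kg, anesthetized and open-chest. Induction with thiopentone sodium 30 mg/kg iv, then maintenance with α-chloralose 15 mg/kg plus pentobarbitone 6 mg/kg via a femoral vein cannula. Single iv bolus at 0.1 mL/kg, with vehicle bolus in every animal. Body temperature held at 37-38 °C. Maximal % change recorded for dP/dt, diastolic blood pressure and heart rate.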

Experiment [3] relates to Canis familiaris. The experiment is described as follows: Maximum percentage increase in heart rate produced by the compound at a dose 0.3 mg/kg. It counts as functional, Canis lupus familiaris. Put shortly: as §2
The species entered for experiment [4] is Canis familiaris. Put plainly: The effective dose to produce a maximum increase in dP/dt diastolic blood pressure and heart rate. In kind it is functional, Canis lupus familiaris, Artery. Put shortly:
as §1

Experiment [5] deals with Canis familiaris. Put plainly: Maximum percentage decrease in diastolic blood pressure produced by the compound at a dose 1 mg/kg. In kind it is functional, Canis lupus familiaris, Artery. An outline of the steps:
as §2

The species entered for experiment [6] is Canis familiaris. The experiment is described as follows: The effective dose was measured to produce the 10%increase in heart rate. It counts as functional, Canis lupus familiaris. An outline of the steps:
as §1

The species named for experiment [7] is Cavia porcellus. The experiment is described as follows: In vitro concentration required to give a 50% increase in basal contractile force in an isolated paced guinea pig papillary muscle preparation. In kind it is functional, Muscle tissue. An outline of the steps: (§3)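 Isolated guinea pig papillary muscle, loaded at 500 mg, in Krebs-Henseleit with 2.5 mM Ca2+, gassed 95% O2-5% CO2, 34 °C. Paced with 1-ms rectangular pulses at 1.5 Hz, 20% above threshold voltage. Isometric tension recorded. Preparations not contracting uniformly after 60 min were rejected. pA50 is the -log concentration giving a 50% rise in basal force. Top concentrations tested were 0.2, 1 or 5 mM.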

The species named for experiment [8] is Cavia porcellus. The experiment is described as follows: In vitro concentration required to give a 50% increase in basal contractile force in an isolated paced guinea pig papillary muscle preparation at 1mM; i = 'inactive'. It counts as functional. The conditions noted are these: Muscle tissue. An outline of the steps:
as §3

Experiment [9] is filed under the species Cavia porcellus. Put plainly: In vitro concentration required to give a 50% increase in basal contractile force in an isolated paced guinea pig papillary muscle preparation at 0.2mM; i = 'inactive'. It counts as functional. The conditions noted are these: Muscle tissue. Put shortly: as §3
Experiment [10] has as its system Canis familiaris. Put plainly: Maximum percentage change in dP/dt, diastolic blood pressure and heart rate produced by the compound at a dose of a mg/kg. In kind it is functional, Canis lupus familiaris, Artery. Put shortly:
as §2

Experiment [11] relates to Canis familiaris. The experiment is described as follows: Maximum percentage decrease in diastolic blood pressure produced by the compound at a dose 3 mg/kg. In kind it is functional, Canis lupus familiaris, Artery. An outline of the steps:
as §2

The test system of experiment [12] is Canis familiaris. The experiment is described as follows: Maximum percentage increase in heart rate produced by the compound at a dose of 3 mg/kg. It counts as functional, Canis lupus familiaris. Put shortly: as §2
The species named for experiment [13] is Canis familiaris. The experiment is described as follows: The effective dose was measured to produce the 10%increase in heart rate. In kind it is functional, Canis lupus familiaris. An outline of the steps: as §1
Experiment [14] relates to Canis familiaris. Put plainly: Maximum percentage decrease in diastolic blood pressure produced by the compound at a dose of 3.0 mg/kg. In kind it is functional, Canis lupus familiaris, Artery. An outline of the steps: as §2
For experiment [15], the species on record is Canis familiaris. Put plainly: The effective dose to produce the 30%decrease in diastolic blood pressure. In kind it is functional, Canis lupus familiaris, Artery. Put shortly: as §1
The subject of experiment [16] is Canis familiaris. Put plainly: Maximum percentage change in dP/dt, diastolic blood pressure and heart rate produced by the compound at a dose 3.0 mg/kg. In kind it is functional, Canis lupus familiaris, Artery. Put shortly: as §2
For experiment [17], the species on record is Cavia porcellus. The experiment is described as follows: In vitro concentration required to give a 50% increase in basal contractile force in an isolated paced guinea pig papillary muscle preparation at 5mM; i = 'inactive'. Particulars: Muscle tissue. It counts as functional. Put shortly:
as §3

For experiment [18], the system named is Canis familiaris. Put plainly: Maximum percentage change in dP/dt, diastolic blood pressure and heart rate produced by the compound at a dose of 3.0 mg/kg. In kind it is functional, Canis lupus familiaris, Artery. Put shortly:
as §2

Regarding `COc1cc([S+](C)[O-])ccc1-c1nc2cnccc2[nH]1` (stereo not given) [ISOMAZOLE], the ED30 DBP in the experiment filed under Canis familiaris [1] amounted to 0.16 mg/kg. Besides, the Max increase is 88% in the experiment on Canis familiaris [2] and 15% with Canis familiaris [3]. This compound also yielded an ED50 in the experiment filed under Canis familiaris [4] of 0.05 mg/kg. The Max decrease in the experiment on Canis familiaris [5] came to 43%. Also, the ED10 HR in the experiment listed under Canis familiaris [6] was 0.056 mg/kg. The compound also gave a pA50 in the experiment listed under Cavia porcellus [7] of 4.64.
Turning to `COc1cc2[nH]c(-c3ccc([S+](C)[O-])cc3OC)nc2cn1` (stereo not given), the pA50 in the experiment listed under Cavia porcellus [7] amounted to 3.76.
For `CNc1[nH]ccc2nc(-c3ccc(OC)cc3OC)nc1-2`, the pA50 entry in the experiment filed under Cavia porcellus [8] is “Weak inotropic effects”.
For `COc1ccc(-c2nc3c(C)nccc3[nH]2)c(OC)c1`, in the experiment listed under Cavia porcellus [9], the pA50 entry was “Weak inotropic effects”.
As to `COc1cc([S+](C)[O-])ccc1-c1nc2c(OC)nccc2[nH]1` (stereo not given), the figures for the Max increase in the experiment on Canis familiaris [10] and with Canis familiaris [3] were 125% and 10%, respectively. The same compound returned an ED30 DBP in the experiment filed under Canis familiaris [1] of 0.2 mg/kg. Moreover, the Max decrease in the experiment with Canis familiaris [11] amounted to 70%. This compound came in with an ED50 in the experiment listed under Canis familiaris [4] of 0.13 mg/kg. This compound also showed an ED10 HR in the experiment filed under Canis familiaris [6] of 0.28 mg/kg. The compound further registered a pA50 in the experiment filed under Cavia porcellus [7] of 3.91.
In the case of `COc1cc([S+](C)[O-])ccc1-c1nc2cccnc2[nH]1` (stereo not given) [SULMAZOLE], the Max increase in the experiment with Canis familiaris [12] is given as 20%; in the experiment with Canis familiaris [16], 73%. The ED10 HR in the experiment filed under Canis familiaris [13] was found to be 0.5 mg/kg. Further, the Max decrease in the experiment on Canis familiaris [14] is listed as 36%. The compound further displayed an ED50 in the experiment filed under Canis familiaris [4] of 0.8 mg/kg. In the experiment listed under Canis familiaris [15], this compound returned an ED30 DBP of 1 mg/kg. The same compound showed a pA50 in the experiment filed under Cavia porcellus [7] of 4.7.
For the compound `COc1cc(SC)ccc1-c1nc2c(N)cncc2[nH]1`, the pA50 result in the experiment listed under Cavia porcellus [8] was “Weak inotropic effects”.
`COc1ccc2[nH]c(-c3ccc([S+](C)[O-])cc3OC)nc2n1` (stereo not given) returned a pA50 in the experiment listed under Cavia porcellus [7] of 3.
With `COc1ccc(-c2nc3cc(C(C)=O)c[nH]c-3n2)c(OC)c1`, in the experiment filed under Cavia porcellus [8], the pA50 result was “Weak inotropic effects”.
As for `COc1cc([S+](C)[O-])ccc1-c1nc2cc(C)c[nH]c-2n1` (stereo not given), the pA50 in the experiment filed under Cavia porcellus [7] was 3.73.
Turning to `COc1cc([S+](C)[O-])ccc1-c1nc2[nH]ccc(OC)c-2n1` (stereo not given), in the experiment listed under Cavia porcellus [7], the pA50 worked out at 4.1.
Turning to `COc1ccc(-c2nc3c(N)cncc3[nH]2)c(OC)c1`, the pA50 result in the experiment listed under Cavia porcellus [17] is “Weak inotropic effects”.
In the experiment filed under Canis familiaris [1], `COc1cc([S+](C)[O-])ccc1-c1nc2cc(N)c[nH]c-2n1` (stereo not given) yielded an ED30 DBP greater than 3 mg/kg. The Max increase in the experiment on Canis familiaris [12] was determined as 15%; in the experiment with Canis familiaris [18], 87%. For the same compound, in the experiment with Canis familiaris [14], the Max decrease was 25%. This compound had an ED50 in the experiment filed under Canis familiaris [4] of 0.5 mg/kg. Further, in the experiment filed under Canis familiaris [6], the ED10 HR turned out to be 1.41 mg/kg. In the experiment filed under Cavia porcellus [7], this compound gave a pA50 of 4.01.
Take `COc1cc([S+](C)[O-])ccc1-c1nc2cc(O)c[nH]c-2n1` (stereo not given): in the experiment listed under Cavia porcellus [7], the pA50 worked out at 3.75.
With `COc1cc([S+](C)[O-])ccc1-c1nc2cc(Cl)c[nH]c-2n1` (stereo not given), the pA50 in the experiment filed under Cavia porcellus [7] came out at 3.61.
Take `COc1cc([S+](C)[O-])ccc1-c1nc2c(N)cncc2[nH]1` (stereo not given): the pA50 in the experiment filed under Cavia porcellus [7] is recorded as 3.72.
On to `COc1ccc(-c2nc3cc(N)c[nH]c-3n2)c(OC)c1`, for which the pA50 in the experiment filed under Cavia porcellus [7] is on record as 4.8.
Take `COc1cc([S+](C)[O-])ccc1-c1nc2c(OC)cncc2[nH]1` (stereo not given): in the experiment filed under Cavia porcellus [7], the pA50 came to 3.
Regarding `COc1ccc(-c2nc3ccc[nH]c-3n2)c(OC)c1`, the pA50 in the experiment filed under Cavia porcellus [7] was determined as 5.08.
In the experiment filed under Cavia porcellus [7], `COc1c[nH]c2nc(-c3ccc([S+](C)[O-])cc3OC)nc-2c1` (stereo not given) showed a pA50 of 3.63.
On the same count and under the same terms, the value for `COc1ccc(-c2nc3cc[nH]cc-3n2)c(OC)c1` was 4.01.

As usually defined, the ED50 is the dose that gives a 50% effect, or the effect in half of the subjects.
